Reference: PubChem BioAssay
The source made the active and inactive calls.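 Rule for the calls, unless noted: active = viability at or below 10% of carrier control in both of two separate runs; inconclusive = viability at or below 10% in only one of the two runs; inactive = the rest.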

Legend:
[1] = reducers of endogenous Her2 protein level, primary screen, SKBR3 breast tumor cells, AlphaScreen, ATP viability (AID 461;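 active = Her2 level under about 52% in both replicate screens, with viability over 70% of control, limit read from the data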;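 for Her2 level: lower value means less Her2 protein in the cells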;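 for viability: percent of carrier control wells set as 100% viability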); details: 18-24 h, measured here: SKBR3 viability, ATP luminescence, at 10 µM
[2] = biological target: Receptor tyrosine-protein kinase erbB-2 (Homo sapiens) (UniProt P04626); experiment: as above; details: 18-24 h, at 10 µM, stronger effect = lower value
[3] = SK-BR-3 cell growth inhibitors, pilot screen, 24 h, human (AID 572); details: SK-BR-3 viability, CellTiter-Glo luminescence, at 10 µM, stronger effect = lower value;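 note: compound exposure lasted between 18 and 24 h rather than exactly 24 h; 100% = carrier-treated control wells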
[4] = HUVEC growth inhibition – cell-based, human, primary screen (AID 575;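 active = viability at or below 30% in both replicate assays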;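 note: 100% = median of untreated cell wells with 0.1% DMSO on each plate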); details: HUVEC proliferation, CellTiter-Glo luminescence, 72 h; at 10 µM; stronger effect = lower value
How it was run: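 Test system: primary human umbilical vein endothelial cells; medium: endothelial basal medium with 2% FBS plus growth supplements; dosing: 10 µM compound only; times: 72 h treatment at 37 °C; signal: CTG luminescence; read-out: % viability relative to median vehicle-well signal on each plate; control set: vehicle and MePR control wells; plate: 384-well, collagen-coated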

[5] = growth inhibitors of H69AR lung tumor, primary screen, human, duplicate replicates (AID 580;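 active = viability at or under a set limit in both replicates, limit being median viability minus 3 SD, cut at about 48% in these data, passing the limit was not always enough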;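 note: 100% = mean luminescence of untreated wells and 0% = no signal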); details: H69AR lung tumor cells viability, ATP luminescence, 72 h; at 10 µM; stronger effect = lower value
[6] = reversal of MRP1-mediated doxorubicin resistance, pilot screen, H69AR cells, doxorubicin co-treatment (AID 601;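 active = viability loss from added drug above about 55%, and viability with drug at most 40%, in both replicates, limit read from the data, passing the limit was not always enough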); details: CellTiter-Glo, 72 h, at 10 µM; for differential viability (reversal): stronger effect = higher value
[7] = 384-well plate pilot, post-Golgi transport modulator project, inhibition of yeast transport mutant growth (AID 636; in the data active = inhibition above about 31%); details: absorbance 615 nm, about 18 h, stronger effect = higher value
[8] = growth suppression of yeast trafficking mutant, preliminary HTS, modulators of trafficking downstream of Golgi apparatus project, 1536-format plate, OD 615 nm (AID 637; in the data active = inhibition above about 30%); details: yeast transport mutant growth, absorbance 615 nm, 18 h; stronger effect = higher value
[9] = H69AR cells + 2 uM doxorubicin, measured here: viability with 2 uM doxorubicin, stronger effect = lower value
[10] = H69AR cells, compound alone cytotoxicity

Receptor tyrosine-protein kinase erbB-2 (Homo sapiens), sequence (P04626 whole entry, looked up): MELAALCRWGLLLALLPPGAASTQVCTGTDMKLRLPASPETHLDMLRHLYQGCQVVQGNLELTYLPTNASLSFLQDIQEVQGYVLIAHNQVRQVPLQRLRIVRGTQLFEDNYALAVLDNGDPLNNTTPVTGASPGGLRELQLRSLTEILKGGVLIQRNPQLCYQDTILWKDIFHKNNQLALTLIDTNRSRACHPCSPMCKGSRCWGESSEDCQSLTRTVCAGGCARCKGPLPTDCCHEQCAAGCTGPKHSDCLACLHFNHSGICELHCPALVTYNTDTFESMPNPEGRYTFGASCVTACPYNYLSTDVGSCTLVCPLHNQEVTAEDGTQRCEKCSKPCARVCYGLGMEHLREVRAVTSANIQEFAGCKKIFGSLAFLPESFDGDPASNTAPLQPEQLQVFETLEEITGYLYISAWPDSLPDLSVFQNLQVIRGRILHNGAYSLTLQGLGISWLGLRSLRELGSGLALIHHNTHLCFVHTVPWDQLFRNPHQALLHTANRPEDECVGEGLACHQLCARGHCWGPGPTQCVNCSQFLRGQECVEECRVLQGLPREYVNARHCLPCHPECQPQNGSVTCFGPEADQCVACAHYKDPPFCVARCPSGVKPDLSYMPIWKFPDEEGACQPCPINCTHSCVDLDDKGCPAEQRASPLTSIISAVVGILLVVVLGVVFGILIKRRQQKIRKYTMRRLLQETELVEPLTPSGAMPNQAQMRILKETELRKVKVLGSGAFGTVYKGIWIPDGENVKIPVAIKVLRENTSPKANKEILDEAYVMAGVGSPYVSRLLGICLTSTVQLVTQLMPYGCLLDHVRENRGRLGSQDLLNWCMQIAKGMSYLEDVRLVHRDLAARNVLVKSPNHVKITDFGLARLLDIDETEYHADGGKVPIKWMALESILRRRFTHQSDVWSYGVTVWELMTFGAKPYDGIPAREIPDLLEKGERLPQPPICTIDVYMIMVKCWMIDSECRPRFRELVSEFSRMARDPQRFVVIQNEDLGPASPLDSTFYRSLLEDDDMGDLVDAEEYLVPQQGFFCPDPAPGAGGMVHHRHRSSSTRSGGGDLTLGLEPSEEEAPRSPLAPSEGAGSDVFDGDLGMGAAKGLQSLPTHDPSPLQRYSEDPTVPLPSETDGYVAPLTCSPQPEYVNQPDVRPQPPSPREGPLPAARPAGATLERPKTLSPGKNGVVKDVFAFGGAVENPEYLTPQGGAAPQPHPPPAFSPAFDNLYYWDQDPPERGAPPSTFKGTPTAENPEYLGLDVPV

| SMILES | viability [1] [%] | Her2 level [2] | viability [3] | viability [4] | viability [5] | differential viability (reversal) ([6]; H69AR cells + 2 uM doxorubicin) | viability [6, 9] [%] | viability [6, 10] [%] | inhibition [7] | inhibition [8] |
| --- | --- | --- | --- | --- | --- | --- | --- | --- | --- | --- |
| Cc1ccc(S(=O)(=O)C2(C(=O)Nc3cccnc3)CC2)cc1 | 92.5 | 96% (inactive) | 92.5% (inactive) | 91.6% (inactive) | 98.4% (inactive) | 3.19% (inactive) | 95.2 | 98.4 | -1.67% (inactive) | -8.67% (inactive) |
| CC(C)NC(=O)CSCc1ccccc1Cl | 96 | 95% (inactive) | 96% (inactive) | 86.8% (inactive) | 94.8% (inactive) | 18% (inactive) | 76.8 | 94.8 | -3.33% (inactive) | 0.97% (inactive) |
| Cc1ccc(SCCNS(=O)(=O)c2ccc(F)cc2)cc1 | 85 | 112% (inactive) | 85% (inactive) | 78.8% (inactive) | 105% (inactive) | 13.5% (inactive) | 91.1 | 105 | -6.8% (inactive) | -2.42% (inactive) |
| COc1ccc(C2=NO[C@@H]3C(=O)N(c4cccc(C)c4C)C(=O)[C@H]23)cc1OC | 104 | 106% (inactive) | 104% (inactive) | 97.7% (inactive) | 91.5% (inactive) | -7.95% (inactive) | 99.5 | 91.5 | 4.29% (inactive) | -3.49% (inactive) |
| CC1(C)CC(=O)C(C#N)=C(NCCCO)C1 | 99.5 | 98.5% (inactive) | 99.5% (inactive) | 91.5% (inactive) | 100% (inactive) | -2.31% (inactive) | 103 | 100 | -1.2% (inactive) | 0.97% (inactive) |
| COCCn1nnnc1C(c1cc2cc(OC)ccc2[nH]c1=O)N1CCC(Cc2ccccc2)CC1 (stereo not given) | 124 | 80% (inactive) | 124% (inactive) | 65.4% (inactive) | 9.35% (active) | -15.4% (inactive) | 24.8 | 9.35 | -7.87% (inactive) | -2.38% (inactive) |
| COC(=O)c1cccc(NC(=O)NC2CCCN2S(=O)(=O)c2ccc(Cl)cc2)c1 (stereo not given) | 83 | 75.5% (inactive) | 83% (inactive) | 82.6% (inactive) | 94.1% (inactive) | 11.4% (inactive) | 82.7 | 94.1 | -4.53% (inactive) | -7.05% (inactive) |
| COc1ccc(S(=O)(=O)N2CCCC2C(=O)Nc2ccc(C)cc2)cc1 (stereo not given) | 88 | 105% (inactive) | 88% (inactive) | 92.2% (inactive) | 89.2% (inactive) | -8.78% (inactive) | 98 | 89.2 | -4.86% (inactive) | -4.1% (inactive) |
| Cn1cc(CC(=O)Nc2cccc(C#N)c2)c2ccccc21 | 101 | 87.5% (inactive) | 101% (inactive) | 97.7% (inactive) | 104% (inactive) | 12.6% (inactive) | 91.7 | 104 | -4.61% (inactive) | -2.22% (inactive) |
| COC(=O)c1cc2ccsc2n1CC(=O)Nc1cc(C)cc(C)c1 | 96.5 | 124% (inactive) | 96.5% (inactive) | 64% (inactive) | 84.8% (inactive) | -0.08% (inactive) | 84.8 | 84.8 | 1.92% (inactive) | 14.3% (inactive) |
| Cc1onc(-c2c(Cl)cccc2Cl)c1C(=O)N1CCc2ccccc21 | 97 | 91.5% (inactive) | 97% (inactive) | 68.1% (inactive) | 61.6% (inactive) | -24.3% (inactive) | 85.9 | 61.6 | -0.93% (inactive) | 2.74% (inactive) |
| N#CC1=C(N)OC(c2ccccc2)=C(C#N)C1c1ccc2c(c1)OCO2 (stereo not given) | 95 | 108% (inactive) | 95% (inactive) | 85.5% (inactive) | 93.8% (inactive) | 13.3% (inactive) | 80.6 | 93.8 | -0.13% (inactive) | 100% (active) |
| CCCCC(c1nnnn1CS(=O)(=O)c1ccc(C)cc1)N1CCN(c2ccccc2)CC1 (stereo not given) | 102 | 88% (inactive) | 102% (inactive) | 69.5% (inactive) | 90.6% (inactive) | -0.75% (inactive) | 91.3 | 90.6 | -3.29% (inactive) | -1.27% (inactive) |
| Cc1ccc(NC(=O)CSc2nnc(CSc3nc(C)cc(C)n3)n2Cc2ccco2)c(C)c1 | 88 | 96% (inactive) | 88% (inactive) | 96.9% (inactive) | 80.8% (inactive) | 16.1% (inactive) | 64.7 | 80.8 | 0.8% (inactive) | -6.72% (inactive) |
| N[C@@H](Cc1ccccc1)c1nnc2sc(SCc3ccccc3)nn12 | 90 | 84.5% (inactive) | 90% (inactive) | 85.2% (inactive) | 87.9% (inactive) | 11.5% (inactive) | 76.4 | 87.9 | -3.07% (inactive) | 0.48% (inactive) |
| CCNCC(O)COCC(O)CNCC (stereo not given) | 88.5 | 86% (inactive) | 88.5% (inactive) | 88.3% (inactive) | 99.7% (inactive) | 5.55% (inactive) | 94.2 | 99.7 | -1.03% (inactive) | -0.5% (inactive) |

| SMILES | viability [1] [%] | Her2 level [2] | viability [3] | viability [4] | viability [5] | differential viability (reversal) ([6]; H69AR cells + 2 uM doxorubicin) | viability [6, 9] [%] | viability [6, 10] [%] | inhibition [7] | inhibition [8] |
| --- | --- | --- | --- | --- | --- | --- | --- | --- | --- | --- |
| Nn1c(SCc2csc(-c3ccccc3)n2)nnc1-c1cccs1 | 83 | 82.5% (inactive) | 83% (inactive) | 85.2% (inactive) | 97.3% (inactive) | 6.11% (inactive) | 91.2 | 97.3 | -9.05% (inactive) | 5.25% (inactive) |
| CC(c1ccccc1)N1C(=O)c2ccc(C(=O)NCc3ccco3)cc2C1=O (stereo not given) | 104 | 84% (inactive) | 104% (inactive) | 93.6% (inactive) | 95.7% (inactive) | 5.55% (inactive) | 90.1 | 95.7 | -3.16% (inactive) | -4.92% (inactive) |
| CCOc1cc(NC(=O)c2ccco2)c(OCC)cc1NC(=O)Cc1cccc(OC)c1 | 107 | 99.5% (inactive) | 107% (inactive) | 61.2% (inactive) | 86.7% (inactive) | -0.055% (inactive) | 86.7 | 86.7 | 0.68% (inactive) | -6.39% (inactive) |
| C=CCn1c(CC#N)nnc1N1CCOCC1 | 90.5 | 88% (inactive) | 90.5% (inactive) | 100% (inactive) | 109% (inactive) | 19.4% (inactive) | 89.5 | 109 | -0.68% (inactive) | -2.22% (inactive) |
| Cc1cccc2cc(CN(Cc3nnnn3Cc3ccccc3)C3CCCC3)c(=O)[nH]c12 | 85 | 72.5% (inactive) | 85% (inactive) | 89.3% (inactive) | 72.9% (inactive) | 31.2% (inactive) | 41.7 | 72.9 | -1.18% (inactive) | -4.55% (inactive) |
| CCCCOc1ccc(-c2nnn(CC(=O)NCc3ccco3)n2)cc1 | 82.5 | 81% (inactive) | 82.5% (inactive) | 57.3% (inactive) | 23.9% (active) | -30.3% (inactive) | 54.3 | 23.9 | -1.18% (inactive) | 4.1% (inactive) |
| COc1ccc(C)cc1NC(=O)CN(Cc1nnc(-c2ccc(Cl)cc2)o1)C1CCCC1 | 89 | 89.5% (inactive) | 89% (inactive) | 84.5% (inactive) | 4.7% (active) | -33.9% (inactive) | 38.6 | 4.7 | -4.73% (inactive) | -2.95% (inactive) |
| CNC(=O)c1ccc(N(Cc2ccccc2C)S(C)(=O)=O)cc1 | 98 | 102% (inactive) | 98% (inactive) | 102% (inactive) | 93.6% (inactive) | 0.93% (inactive) | 92.7 | 93.6 | -3.87% (inactive) | -2.95% (inactive) |
| Cc1cc(C)nc(NC(=O)c2c(-c3c(Cl)cccc3Cl)noc2C)n1 | 84 | 98.5% (inactive) | 84% (inactive) | 94% (inactive) | 85.1% (inactive) | -5.23% (inactive) | 90.3 | 85.1 | -7.73% (inactive) | -6.03% (inactive) |
| O=C(Cn1ncc2ccccc21)N1CCN(c2cccc(C(F)(F)F)c2)CC1 | 89.5 | 94.5% (inactive) | 89.5% (inactive) | 93.4% (inactive) | 87.1% (inactive) | -6.95% (inactive) | 94.1 | 87.1 | -5.87% (inactive) | -1.97% (inactive) |
| CCn1cc(C2=NOC(C(=O)Nc3cc(C)nn3-c3ccccc3)C2)c(C)n1 (stereo not given) | 89.5 | 88.5% (inactive) | 89.5% (inactive) | 101% (inactive) | 101% (inactive) | 8.29% (inactive) | 93 | 101 | -1.18% (inactive) | -8.25% (inactive) |
| O=C1N(c2ccccc2)C2CS(=O)(=O)CC2N1c1ccc(Br)cc1 (stereo not given) | 102 | 88.5% (inactive) | 102% (inactive) | 97.7% (inactive) | 101% (inactive) | 17.5% (inactive) | 83.2 | 101 | -6.4% (inactive) | -0.95% (inactive) |
| O=C(c1ccco1)N1CCN(S(=O)(=O)c2ccc3c(c2)CCN3C(=O)C2CCC2)CC1 | 81.5 | 130% (inactive) | 81.5% (inactive) | 101% (inactive) | 95.6% (inactive) | 11.7% (inactive) | 83.9 | 95.6 | -1.71% (inactive) | -6.5% (inactive) |
| COc1ccc(S(=O)(=O)N2CN(Cc3ccco3)c3nc4ccccc4nc32)cc1 | 101 | 84.5% (inactive) | 101% (inactive) | 99.2% (inactive) | 102% (inactive) | 7.69% (inactive) | 94.2 | 102 | 1.82% (inactive) | 1.11% (inactive) |
| COC(=O)c1c(N)n(-c2cc(OC)cc(OC)c2)c2nc3ccccc3nc12 | 85.5 | 93% (inactive) | 85.5% (inactive) | 61.7% (inactive) | 101% (inactive) | 10.6% (inactive) | 90.5 | 101 | -6.35% (inactive) | 3.83% (inactive) |
